Fewer inactive variants are shown than the library holds.

The results in this text go back to the RNAGym collection of RNA variant scans (doi:10.1126/science.aae0568).

B1: tRNA (parent)
chain: GUUCCGUUGGCGUAAUGGUAACGCGUCUCCCUCCUAAGGAGAAGACUGCGGGUUCGAGUCCCGUACGGAACG

In the data set the parent is B1. As to the kind of experiment: yeast fitness relative to wild type (ratio to wild type); higher = fitter; tRNA-Arg(CCU), competitive growth, 37 C, YPD. In outline: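 Amplicons of the tRNA-Arg(CCU) gene were sequenced, 100-nucleotide paired-end, from the start population and from each end population of a pooled yeast competition. The competition, in six parallel replicates, lasted 24 hours in YPD at 37°C. Fitness relative to wild type was calculated from changes in genotype frequencies. Genotypes had to have ≥ 100 starting reads, and estimates < 0.5 were set to 0.5.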
Regarding U7A A20C U59A A65C, the yeast fitness was 0.662.

For C11U A21C A42G A69C A70G, the yeast fitness was found to be 0.563.

Turning to C24G U32A A43G G50A A65C, the yeast fitness was at most 0.5.

As to A15U U35C G41A C60A A65U A69G, the yeast fitness is 0.563.

In the case of C24G C49G G56A, the yeast fitness amounted to 0.574.

On to A21U U28G, for which the yeast fitness is 0.659.

Consider C11U C27A G52A, for which the yeast fitness is at most 0.5.

For the variant G18C C24U A40U C55U U59A, the yeast fitness stood at 0.501.

With G9C A36C C55A, the yeast fitness worked out at 0.525.

Turning to C31G A36C C49U U54G A65U, the yeast fitness is at most 0.5.

Consider A15G G38C, for which the yeast fitness was 0.669.

Take A15G G38A: the yeast fitness was 0.866.

For the variant G10C C22U A42U C60G, the yeast fitness is at most 0.5.

Take C5U G18C C22A U54A A65G: the yeast fitness was at most 0.5.

Regarding A45U G50A G68C A69U, the yeast fitness was at most 0.5.

For U19A C24A U32C A36U C66G, the yeast fitness is at most 0.5.

On to C5U C22G C30U C33G, for which the yeast fitness was at most 0.5.

On to G63A G68A, for which the yeast fitness came to 0.843.

Consider U2A G39C, for which the yeast fitness is 0.75.

With A14U A20G C24A C31U C33U A37U G48A A69U, the yeast fitness was at most 0.5.

Consider A21U C29G U35G G41C, for which the yeast fitness is at most 0.5.

Regarding G6A A37G G51C C61U, the yeast fitness amounted to 0.528.

Take G18C C24A: the yeast fitness was at most 0.5.

Regarding A15C G44A A57C, the yeast fitness is at most 0.5.

With U3A A45C, the yeast fitness was 0.88.

Take C11U A40C: the yeast fitness amounted to 0.755.

Turning to G9A U16C A20G A42G G68U, the yeast fitness is at most 0.5.

On to G25A C30U C60G, for which the yeast fitness worked out at 0.541.

Turning to C11A C27G U59A, the yeast fitness was at most 0.5.

For G25U C27A G41A C62U, the yeast fitness was at most 0.5.

Take C27G C33U A40G C49U A69C: the yeast fitness amounted to 0.703.

On to G12C G51A U59A C62G, for which the yeast fitness is at most 0.5.

For the variant U26C C27A C34U G41A, the yeast fitness was at most 0.5.

As for C11U C22G C29G G41A U54A, the yeast fitness is at most 0.5.

For the variant A14G G52C A70U, the yeast fitness was at most 0.5.

In the case of C34A A37U U54C, the yeast fitness was determined as 0.542.

As to C5G U8C, the yeast fitness came to 0.843.

G18A C33G C34G: the yeast fitness is at most 0.5.

As to G39A A42C, the yeast fitness amounted to 0.646.

For the variant C11U C62G C66A, the yeast fitness is at most 0.5.

Take C4U C30A G67C: the yeast fitness amounted to 0.731.

In the case of G6A A43U, the yeast fitness came out at 0.747.

As for C24G A36G A70G, the yeast fitness is at most 0.5.

G25C C46U G50A: the yeast fitness was found to be 0.889.

With U7G C55U G56C G63U, the yeast fitness amounted to 0.602.

Regarding A21G A37G G39C C62U, the yeast fitness was at most 0.5.

For G18C C29U G50C, the yeast fitness was at most 0.5.

As to U3A C31G A43U C60G A65C G67C, the yeast fitness stood at 0.664.

On to C4G G25A U54G, for which the yeast fitness is at most 0.5.

As to U7C G10A C29U C30G C34A, the yeast fitness was at most 0.5.

Turning to C5A G17C A57G C66U, the yeast fitness is at most 0.5.

For A20C A36G U47C, the yeast fitness was found to be 0.658.

On to C11U A21C A42G A69C, for which the yeast fitness is at most 0.5.

As to C5A G18C G67C, the yeast fitness is 0.561.

U3C U59G: the yeast fitness came to 0.71.

Regarding C11A U47C, the yeast fitness is 0.689.

As for C5U A21U A57U A65U, the yeast fitness was at most 0.5.

As for U2A U19A C27U G67A, the yeast fitness was at most 0.5.

In the case of U8A G23C G56A, the yeast fitness was 0.539.

C29G G50A A65U: the yeast fitness was at most 0.5.

Regarding A43U C46A G63A, the yeast fitness stood at 0.689.

As to A14C C27A C31A A70U, the yeast fitness is at most 0.5.

As to A21U G52C C61U, the yeast fitness was at most 0.5.

As for U7A C11A, the yeast fitness was at most 0.5.

Take G18A C33G: the yeast fitness is at most 0.5.

Turning to U16G A43C, the yeast fitness came out at 0.919.

As for U32A C33U A40C, the yeast fitness was 0.661.

On to U3G U16G U28C A57U, for which the yeast fitness was at most 0.5.

Take C5A G18A G25A C31U C61U: the yeast fitness was 0.562.

On to U16C A21U A43U C61A, for which the yeast fitness was at most 0.5.

Take C4U A20G C27A G52A: the yeast fitness was at most 0.5.

C4A U47A G48C: the yeast fitness is 0.559.

For the variant A43G U64C, the yeast fitness is 0.923.

On to C4U C49A A65U, for which the yeast fitness came to 0.583.

As to G18C G68A, the yeast fitness was 0.619.

Regarding C11A G18C C27A G48A U54C, the yeast fitness was 0.76.

As for A15U U28A G44A U64C, the yeast fitness is at most 0.5.

As to G18A C29G A37G, the yeast fitness amounted to 0.598.

C5U G50C G51C G56C A69U: the yeast fitness is at most 0.5.

For C34G C49A G50A, the yeast fitness was at most 0.5.

For the variant C34G C46A, the yeast fitness stood at 0.615.

Regarding G18A A65U, the yeast fitness turned out to be 0.729.

As for C4U A20C C22U U47A C62U, the yeast fitness came out at 0.753.

C27A A65G: the yeast fitness stood at 1.02.

In the case of U2A G6A U16C C24U G38C A65C, the yeast fitness was at most 0.5.

Regarding G18A A40G A65G, the yeast fitness is at most 0.5.

Take U28C G39U C49A C55U: the yeast fitness is at most 0.5.

For U2C G12A A15G C62U, the yeast fitness is at most 0.5.

As to C5U U13A G58C, the yeast fitness is 0.63.

With C5A C24U A36C, the yeast fitness is at most 0.5.

In the case of U2G A36G, the yeast fitness was determined as 0.953.

C22U C66U A69U: the yeast fitness was 0.6.

For C11U U28C, the yeast fitness was 0.918.

Take G9C C11U C22G A65U: the yeast fitness was at most 0.5.

Regarding C27G U32A G41A, the yeast fitness was determined as 0.671.

As to A14C U19A C22U A45C, the yeast fitness was at most 0.5.

U16A G17C C61G A70C: the yeast fitness is at most 0.5.

Consider U28C G41C C62A, for which the yeast fitness was at most 0.5.

As for U26C G48A, the yeast fitness worked out at 1.05.

For A14G C55A, the yeast fitness is at most 0.5.

As for U28C G58U A65G G67A, the yeast fitness was at most 0.5.

G18C A21C A69U: the yeast fitness is at most 0.5.

Turning to U2C C22G A36G, the yeast fitness came out at 0.651.

Turning to A20U C22A C61A C62G, the yeast fitness was at most 0.5.

Take U19A C24A G48C: the yeast fitness was at most 0.5.

For G6A A15G U54C, the yeast fitness is at most 0.5.

Regarding A15G A20G C27U, the yeast fitness amounted to 0.732.

Turning to U2C G17C G23A C49G, the yeast fitness was at most 0.5.

For C29G A40U A65U, the yeast fitness is at most 0.5.

Consider U2A C29A C30U C46U G58C, for which the yeast fitness was at most 0.5.

Take C29A C34U A36U C61U G67U: the yeast fitness was at most 0.5.

In the case of G23C C49U C55G, the yeast fitness is at most 0.5.

On to C30G G39C G44A, for which the yeast fitness was at most 0.5.

In the case of G25A U35G, the yeast fitness was determined as 0.603.

With U2C A15C C55G A57C, the yeast fitness came to 0.512.

Regarding U7C G41A A42C G50C C55A, the yeast fitness is at most 0.5.

On to C27A C31G A57C U64A G68A, for which the yeast fitness is at most 0.5.

Take C11A C33U U54C: the yeast fitness was at most 0.5.

With C31A A40C C62U, the yeast fitness was 0.532.

G10A G51C G58U: the yeast fitness is at most 0.5.

Regarding G52C C66U, the yeast fitness was 0.547.

As for U26G U35A A69G A70G, the yeast fitness is 0.732.

For C5G G38C U47G C62U, the yeast fitness was at most 0.5.

Turning to C33U A37U C60G A69C, the yeast fitness is at most 0.5.

Turning to C11G U28A C62A, the yeast fitness is at most 0.5.

With U3C A21G C46G G50A, the yeast fitness was at most 0.5.

Turning to A20C A45C G63C G67A, the yeast fitness was at most 0.5.

For G12A C27G U32G, the yeast fitness was at most 0.5.

Regarding G6A A20G C31G C46U, the yeast fitness is 0.58.

As for U3A C30U C31U G52A, the yeast fitness was at most 0.5.

Regarding U26C C29A C34A, the yeast fitness is at most 0.5.

Consider A15G A45U C61G, for which the yeast fitness is 0.6.

Turning to A20C C62U A70G, the yeast fitness turned out to be 0.733.

Consider G18C G23A, for which the yeast fitness is at most 0.5.

Turning to G48C, the yeast fitness is 0.977.

Turning to A14C C24U A40U G44A A70G, the yeast fitness is at most 0.5.

Regarding U32G U35A, the yeast fitness is at most 0.5.

A15C U16C A20C U54C A57G: the yeast fitness was at most 0.5.

G48C G51C U59A: the yeast fitness is at most 0.5.

Turning to C27U A43G G52C C62U G63A, the yeast fitness was at most 0.5.

On to G6C A70G, for which the yeast fitness came to 0.948.

For the variant C4G U16C G44A G48A G50C A57U, the yeast fitness was at most 0.5.

In the case of G51C A57G, the yeast fitness is 0.52.

As to U35A C49G G58A C60A, the yeast fitness was at most 0.5.

Turning to G10A C30A, the yeast fitness is 0.64.

In the case of C11U A15C A21G C29U A37G, the yeast fitness is at most 0.5.

For the variant U13G C31A C66U, the yeast fitness was 0.814.

C27A C49U: the yeast fitness amounted to 0.826.

Take C66A G68C: the yeast fitness is 0.678.

Turning to U8G U32C C33G C61A C66U, the yeast fitness is at most 0.5.

As to G6C C11A C34G A65G, the yeast fitness was at most 0.5.

Consider C5A C34A A40U A43G C62U, for which the yeast fitness is at most 0.5.

As for G41C C61U, the yeast fitness turned out to be 0.857.

Consider U3C G9C C11U C30G A43C, for which the yeast fitness turned out to be 0.519.

As to G23C C33A, the yeast fitness is at most 0.5.

As for C31G A43U U47A, the yeast fitness was determined as 0.605.

Consider U3A C46U A69C, for which the yeast fitness stood at 0.76.

Take U28G C31U A69U: the yeast fitness turned out to be 0.524.

C27G C34A G68C: the yeast fitness was at most 0.5.

Turning to C11U U53A, the yeast fitness was 0.751.

Take U8C U19A A40C G44C G48C: the yeast fitness was at most 0.5.

As for U2G A21G C61G, the yeast fitness was at most 0.5.

For U8A A14U G17A C27U, the yeast fitness was at most 0.5.

In the case of G12C A14C C24U A45U G58A A65G, the yeast fitness was at most 0.5.

In the case of A20G U28C A40C, the yeast fitness is 0.634.

U3G A45C A70U: the yeast fitness turned out to be 0.857.

U2A C29U: the yeast fitness was 0.884.
